Compound activity: PubChem BioAssay, Johns Hopkins Ion Channel Center
MrgX1 agonist: agonists of human MrgX1 receptor, primary screen, HEK293 cells, Fluo-4 calcium flux; Mas-related G-protein coupled receptor member X1 (Homo sapiens), Q96LB2; actives 0.44% (n = 310,000); Fluo-4 calcium fluorescence, agonist mode; hits give high values; B-score at 10 µM;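 active = calcium response B-score plate-corrected fluorescence ratio at least 3 library SD, with starting fluorescence B-score inside 5 SD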
Target sequence (Q96LB2 whole entry, looked up): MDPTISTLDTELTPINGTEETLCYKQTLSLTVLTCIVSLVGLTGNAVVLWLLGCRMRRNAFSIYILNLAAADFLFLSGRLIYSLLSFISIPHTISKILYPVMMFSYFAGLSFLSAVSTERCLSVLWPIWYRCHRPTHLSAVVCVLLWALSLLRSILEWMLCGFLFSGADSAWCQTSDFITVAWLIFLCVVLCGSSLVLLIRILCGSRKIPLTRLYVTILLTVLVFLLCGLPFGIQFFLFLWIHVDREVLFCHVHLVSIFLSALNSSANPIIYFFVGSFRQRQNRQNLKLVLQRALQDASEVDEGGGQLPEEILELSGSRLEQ
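System – MrgX1-expressing HEK293 cells · Incubation – cells plated overnight, dye loaded 0.5 h 37 °C, 0.5 h room temperature · Technique – kinetic Fluo-4 NW fluorescence of intracellular calcium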
MrgX1 antagonist: antagonists of human MrgX1 receptor, primary screen, HEK293 cells, Fluo-4 calcium flux | actives 1.3% (n = 310,000) | BAM8-22 antagonism; hits give low values | Mas-related G-protein coupled receptor member X1 (Homo sapiens), Q96LB2 | B-score at 10 µM;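 active = calcium-response B-score plate-corrected more than 3 library SD below zero, starting fluorescence within 5 deviations, no agonist response on first addition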;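 note: peak minus trough fluorescence over baseline after final BAM8-22 challenge near maximal dose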
RGS4 act: RGS4 potentiators or activators, primary screen, cell-based, HEK293 M3R inducible RGS4, calcium flux | actives 0.92% (n = 310,000) | carbachol calcium flux Fluo4; hits give low values | B-score at 10 µM;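 active = B-score of the integrated calcium signal more than 4 SD below the library mean, with starting fluorescence not abnormally high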;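 note: negative B-score means reduced calcium response which marks RGS4 activation or potentiation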
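test system = HEK293 cells with stable M3R and inducible RGS4 | schedule = recording 10 s baseline at 1 Hz, 100 s post-agonist | technique = Fluo4-AM (2 µM) calcium-flux fluorescence, kinetic read | measure = Agonist-evoked peak-minus-minimum fluorescence over baseline, integrated ratio, B score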
RGS4 inh: RGS4 inhibitors, primary screen, cell-based, HEK293 M3R inducible RGS4, calcium flux. AID 463165, 2010. actives 0.45% (n = 310,000). Fluo-4 calcium flux; hits give high values; triggered by carbachol at its EC20. B-score at 10 µM. Regulator of G-protein signaling 4 (Homo sapiens), P49798;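 active = B-score, a plate-corrected calcium signal, over three deviations above library mean, with baseline fluorescence within five deviations of library mean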;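 note: RGS4 expression induced by doxycycline in cells with stable M3 receptor; B-score is computed from the integrated fluorescence ratio over baseline after carbachol; higher B-score means a larger calcium signal and so more RGS4 inhibition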
MrgX1 PAM: positive allosteric modulators of MrgX1, primary screen, HEK293 cells, Fluo-4 calcium flux; FDSS; hits give high values; B-score at 10 µM; actives 0.63% (n = 310,000); AID 588675, 2011;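 active = plate-corrected calcium response at least 3 library SD above typical, normal starting fluorescence, not activating the receptor alone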;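 note: compound read alongside a low EC10 to EC30 dose of BAM8-22 agonist; peak minus trough fluorescence over baseline measured at the second addition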
RGS4 block valid: enhanced carbachol calcium response, M3R/RGS4 cells, RGS4 inhibitor project, cell-based, validation screen, HEK293 M3R/RGS4, calcium flux | shares compounds with RGS4 inh | carbachol calcium Fluo-4 fluorescence; carbachol added at its EC20; 0 = buffer wells, 100 = carbachol control | calcium response, % at 10 µM | actives 65% (n = 1,700);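 active = duplicate-averaged calcium response above the buffer-only control mean plus 5 SD of those controls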;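 note: integrated fluorescence ratio F max minus min over baseline F0; higher response in RGS4-induced cells means RGS4 inhibition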
RGS4 uninduced: carbachol calcium response in non-induced M3R cells, confirmation, counter-screen for RGS4 inhibitor project, cell-based, HEK293 M3R; shares compounds with RGS4 inh; carbachol calcium Fluo-4; submaximal (EC20) carbachol stimulus; buffer wells 0%, carbachol control wells 100%; activity (percent), % at 10 µM; actives 20% (n = 1,900); AID 493000, 2010; call rule not given here;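 note: RGS4 induction absent so cells express M3R without RGS4; higher means more calcium signal and flags a non-specific hit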
M3R basal Ca ctr: signal in non-induced cells without carbachol, RGS4 inhibitor counter-screen | shares compounds with RGS4 inh | HEK293 M3R/RGS4 non-induced, Fluo-4 calcium, no carbachol; normalised: buffer wells 0%, carbachol wells 100% | calcium response (agonist-mode artifact), % at 10 µM | actives 22% (n = 1,900);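 active = duplicate-averaged calcium rise in uninduced cells above buffer wells' mean plus 5 SD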
* = called active by the depositor; i = inactive; . = no result given. This is a sample that favours compounds with a hit; in the whole collection about 3.5% have one here.

SMILES	MrgX1 agonist	MrgX1 antagonist	RGS4 act	RGS4 inh	MrgX1 PAM	RGS4 block valid	RGS4 uninduced	M3R basal Ca ctr
CCOn1c(=O)c(-c2ccc(OC)c(OC)c2)[n+]([O-])c2ccccc21	i	i	i	i	i	i	i	i
O=[N+]([O-])/C=C/c1cn(Cc2ccccc2)c2ccccc12	i	i	i	15.5*	i	35.0%*	i	88.0%*
Oc1nc(Nc2ccc(Cl)cc2Cl)sc1/C=C1\C=Nc2ccccc21	i	i	i	5.73*	i	10.5%*	i	20.0%*
CCOc1ccc(NC(=O)CN(C)C(=O)CCCc2c[nH]c3ccccc23)cc1OCC	i	i	i	i	i	.	.	.
COc1ccc(NC(=O)CC2SC(=NCc3ccccc3OC)NC2=O)cc1 (stereo unspecified)	i	i	i	i	i	.	i	i
Cc1c([N+](=O)[O-])c(C(=O)NC2CCCC2)nn1C	.	.	i	i	.	.	.	.
Cc1ccc(-c2nn(-c3ccccc3)cc2/C=N/n2c(-c3ccncc3)n[nH]c2=S)cc1	i	i	i	i	i	i	i	i
COc1ccccc1CN=C1NC(=O)C(CC(=O)Nc2ccc(OC)c(OC)c2)S1 (stereo unspecified)	i	i	i	5.64*	i	8.5%*	i	i
CC(=O)NNC(=O)c1[nH]c2ccc(Cl)cc2c1-c1ccccc1	i	i	i	i	i	.	.	.
CC(C)(C)c1ccc(C(=O)N2CCC(C(=O)NC3CC3)CC2)cc1	i	i	i	i	i	.	.	.
Cc1cc(C)c(S(=O)(=O)Nc2cccc(S(=O)(=O)NC3=NCCC3)c2)c(C)c1	i	i	i	4.85*	i	i	i	i
O=[N+]([O-])c1cc(-c2csc(NC(CO)c3nc4ccccc4n3CCOCCO)n2)ccc1Cl (stereo unspecified)	i	i	i	7.67*	i	6.0%*	39.5%*	i
COC(=O)c1ccc(C)c(NC(=O)CCNC(=O)c2ccc([N+](=O)[O-])cc2)c1	i	i	i	i	i	.	.	.
CN(CC(=O)Nc1cccc(C#N)c1)Cc1ccc(Cl)cc1	i	i	i	i	i	.	.	.
CC(C)Cc1nc(SCC(=O)NCC2CCCO2)c2c(=O)n(C)c(=O)n(C)c2n1 (stereo unspecified)	i	i	i	i	i	.	.	.
Cc1cc(/C=C2\SC(=S)N(Cc3ccco3)C2=O)c(C)n1-c1cccnc1	.	.	i	i	.	.	.	.
CCOC(=O)Nc1ccc2nc(Sc3ccc(Cl)cc3)sc2c1	i	i	i	i	i	.	.	.
Nc1nc(Nc2ccccc2)nc(NCc2ccco2)c1[N+](=O)[O-]	i	i	i	i	i	i	i	i
CCCCC1=CC2=C(c3ccco3)C(=O)C(C)(OC(=O)c3ccc(OC)cc3)C(=O)C2=CN1c1ccccc1 (stereo unspecified)	i	i	i	i	i	.	i	i
Cc1ccsc1/C=N/NC(=O)c1sccc1C	i	i	i	i	i	.	.	.
Cc1ccc(C(C2=C(O)CC(C)(C)CC2=O)C2C(=O)CC(C)(C)CC2=O)o1 (stereo unspecified)	i	i	i	9.3*	i	16.0%*	i	i
COc1ccc(OC)c(NC(=O)C(=O)NCc2ccncc2)c1	i	i	i	4.81*	i	10.5%*	i	i
O=c1[nH]c2ccc(Br)cc2c(-c2ccccc2)c1N1CCOCC1	i	i	i	i	i	.	.	.
